Legend:
ATM = ATM (Homo sapiens, UniProt Q13315); assay: In vitro ATM inhibition assay; assay type: biochemical; details: recombinant human ATM, p53 substrate, HTRF
[1] = In vivo antitumor assay, body weight of mice; parameters: species or system nu/nu mice; details: NTERA-2 cL.D1 xenograft, nude mice, 10 mg/kg daily intraperitoneal, 15 days
Summary of the method: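 Male nu/nu mice aged 4–6 weeks received subcutaneous NTERA-2 cL.D1 cells (1×10⁷ in PBS). Once tumors reached 90–120 mm³, mice were randomized into four groups: vehicle, two reference inhibitors, or test compound, each at 10 mg/kg by daily intraperitoneal injection. Body weight and caliper tumor volume were recorded every 3 days for 15 days. n = 6 per group; mean ± SD.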

HDAC2 = HDAC2 (Homo sapiens, UniProt Q92769); assay: In vitro HDAC2 inhibition assay; assay type: biochemical; details: recombinant human HDAC2, Boc-Lys(acetyl)-AMC
Chain of HDAC2 (Q92769 whole entry): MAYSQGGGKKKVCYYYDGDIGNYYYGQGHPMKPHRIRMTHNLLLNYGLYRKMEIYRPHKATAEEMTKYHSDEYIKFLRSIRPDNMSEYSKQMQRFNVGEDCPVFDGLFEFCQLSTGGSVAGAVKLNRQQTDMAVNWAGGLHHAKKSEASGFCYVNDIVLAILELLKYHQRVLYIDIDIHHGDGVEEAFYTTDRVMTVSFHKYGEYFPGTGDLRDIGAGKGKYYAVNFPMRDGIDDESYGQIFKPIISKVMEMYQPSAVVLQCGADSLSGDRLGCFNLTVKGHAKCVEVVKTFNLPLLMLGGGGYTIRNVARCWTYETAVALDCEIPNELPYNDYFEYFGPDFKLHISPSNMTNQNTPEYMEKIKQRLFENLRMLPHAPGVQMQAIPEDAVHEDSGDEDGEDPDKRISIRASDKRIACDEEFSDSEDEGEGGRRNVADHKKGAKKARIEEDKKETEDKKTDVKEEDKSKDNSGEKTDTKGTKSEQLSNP

Chain of ATM (Q13315 whole entry): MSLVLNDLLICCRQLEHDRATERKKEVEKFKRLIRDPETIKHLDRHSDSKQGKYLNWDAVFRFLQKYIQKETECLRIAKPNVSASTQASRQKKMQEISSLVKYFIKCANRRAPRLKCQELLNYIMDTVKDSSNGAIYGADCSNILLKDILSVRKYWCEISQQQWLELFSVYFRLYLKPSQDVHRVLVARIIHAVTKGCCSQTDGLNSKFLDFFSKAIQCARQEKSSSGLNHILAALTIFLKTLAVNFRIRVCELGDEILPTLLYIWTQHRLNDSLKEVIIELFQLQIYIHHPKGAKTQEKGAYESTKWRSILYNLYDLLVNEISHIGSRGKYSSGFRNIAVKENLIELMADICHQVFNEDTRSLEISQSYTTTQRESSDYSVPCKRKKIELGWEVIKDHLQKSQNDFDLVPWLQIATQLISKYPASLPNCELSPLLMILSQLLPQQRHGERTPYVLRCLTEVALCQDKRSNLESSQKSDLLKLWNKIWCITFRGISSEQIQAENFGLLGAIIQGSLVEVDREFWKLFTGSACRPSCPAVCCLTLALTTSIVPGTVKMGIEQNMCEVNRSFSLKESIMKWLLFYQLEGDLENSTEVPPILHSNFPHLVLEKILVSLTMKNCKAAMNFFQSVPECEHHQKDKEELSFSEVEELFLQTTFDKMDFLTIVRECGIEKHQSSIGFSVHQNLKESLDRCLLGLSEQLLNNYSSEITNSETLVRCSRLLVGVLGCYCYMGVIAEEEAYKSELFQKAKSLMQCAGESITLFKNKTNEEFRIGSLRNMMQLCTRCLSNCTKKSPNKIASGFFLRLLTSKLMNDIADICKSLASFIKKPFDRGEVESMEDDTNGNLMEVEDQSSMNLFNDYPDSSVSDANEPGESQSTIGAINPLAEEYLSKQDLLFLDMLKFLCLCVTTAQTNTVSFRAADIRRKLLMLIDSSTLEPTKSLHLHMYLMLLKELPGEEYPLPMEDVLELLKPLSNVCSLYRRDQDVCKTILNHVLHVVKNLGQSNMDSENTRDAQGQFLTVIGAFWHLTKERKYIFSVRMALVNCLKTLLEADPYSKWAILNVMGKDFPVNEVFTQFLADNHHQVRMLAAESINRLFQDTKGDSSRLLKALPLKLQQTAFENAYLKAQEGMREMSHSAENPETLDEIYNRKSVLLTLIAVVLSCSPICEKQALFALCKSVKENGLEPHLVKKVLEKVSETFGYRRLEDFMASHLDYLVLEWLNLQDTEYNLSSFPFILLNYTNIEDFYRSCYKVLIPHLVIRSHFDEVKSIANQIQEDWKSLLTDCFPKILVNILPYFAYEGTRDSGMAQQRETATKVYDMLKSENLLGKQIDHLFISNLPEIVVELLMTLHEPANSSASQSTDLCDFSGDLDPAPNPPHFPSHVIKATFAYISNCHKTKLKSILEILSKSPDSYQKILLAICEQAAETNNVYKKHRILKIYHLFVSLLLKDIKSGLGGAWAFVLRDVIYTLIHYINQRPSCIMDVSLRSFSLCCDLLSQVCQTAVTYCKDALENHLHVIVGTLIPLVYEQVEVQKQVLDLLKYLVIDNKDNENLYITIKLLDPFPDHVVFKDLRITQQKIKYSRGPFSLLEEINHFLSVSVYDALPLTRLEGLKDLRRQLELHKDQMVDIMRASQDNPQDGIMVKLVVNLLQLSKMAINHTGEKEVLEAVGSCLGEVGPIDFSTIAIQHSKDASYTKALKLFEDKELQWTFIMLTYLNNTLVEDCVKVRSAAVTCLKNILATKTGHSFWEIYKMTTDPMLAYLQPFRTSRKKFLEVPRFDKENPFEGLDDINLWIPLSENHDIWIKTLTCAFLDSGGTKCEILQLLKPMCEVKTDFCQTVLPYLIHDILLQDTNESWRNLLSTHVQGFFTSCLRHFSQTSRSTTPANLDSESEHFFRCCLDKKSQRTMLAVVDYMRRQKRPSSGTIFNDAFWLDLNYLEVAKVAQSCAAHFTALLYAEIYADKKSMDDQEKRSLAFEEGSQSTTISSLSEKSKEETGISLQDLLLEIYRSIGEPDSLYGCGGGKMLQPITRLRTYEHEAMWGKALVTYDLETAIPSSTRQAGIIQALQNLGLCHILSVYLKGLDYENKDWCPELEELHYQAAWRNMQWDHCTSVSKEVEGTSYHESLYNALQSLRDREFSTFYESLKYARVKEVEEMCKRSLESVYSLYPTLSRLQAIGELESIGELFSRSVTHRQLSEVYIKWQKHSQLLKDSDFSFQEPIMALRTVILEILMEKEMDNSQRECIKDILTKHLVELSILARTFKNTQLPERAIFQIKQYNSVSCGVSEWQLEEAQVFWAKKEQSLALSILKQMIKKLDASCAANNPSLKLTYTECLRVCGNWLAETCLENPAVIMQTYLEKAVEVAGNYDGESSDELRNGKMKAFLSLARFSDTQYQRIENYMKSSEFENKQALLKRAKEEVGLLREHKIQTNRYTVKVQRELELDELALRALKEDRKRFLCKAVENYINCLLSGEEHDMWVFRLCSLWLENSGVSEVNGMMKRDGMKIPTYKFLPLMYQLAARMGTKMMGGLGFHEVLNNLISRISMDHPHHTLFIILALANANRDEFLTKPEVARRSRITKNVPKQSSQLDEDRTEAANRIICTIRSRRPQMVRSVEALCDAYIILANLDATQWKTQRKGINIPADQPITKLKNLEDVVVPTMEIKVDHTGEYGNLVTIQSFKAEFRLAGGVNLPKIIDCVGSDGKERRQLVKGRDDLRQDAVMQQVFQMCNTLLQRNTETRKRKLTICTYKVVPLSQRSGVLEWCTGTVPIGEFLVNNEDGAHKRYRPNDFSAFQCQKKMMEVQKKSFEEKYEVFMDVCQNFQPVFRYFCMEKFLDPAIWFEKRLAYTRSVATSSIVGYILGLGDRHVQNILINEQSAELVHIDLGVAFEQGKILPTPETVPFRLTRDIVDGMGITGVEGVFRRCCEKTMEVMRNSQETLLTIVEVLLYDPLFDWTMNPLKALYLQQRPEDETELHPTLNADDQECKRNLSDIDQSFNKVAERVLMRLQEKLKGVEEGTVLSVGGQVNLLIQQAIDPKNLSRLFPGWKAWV

Row | Compound | ATM (IC50, nM) (ATM) | ATM (IC50, nM) (ATM; listed as vorinostat) | body weight of mice [1] | HDAC2 (IC50, nM) (HDAC2) | HDAC2 (IC50, nM) (HDAC2; listed as lartesertib)
1 | O=C(CCCCCCC(=O)Nc1ccccc1)NO [Vorinostat] | no inhibition | did not affect | slight decrease | – | –
2 | COc1cc2ncc3c(c2cc1-c1cn(C)nc1C)n(-c1c(F)cncc1OC)c(=O)n3C [Lartesertib] | – | – | – | no inhibition | no inhibitory effect
